Assays:
[1] = Inhibition of CaCl2-induced contraction in potassium depolarized-guinea pig ileal smooth muscle; format: functional, Cavia porcellus
Cavia porcellus [2] = organism: Cavia porcellus; test: Inhibition of CaCl2-induced contraction in potassium-depolarized guinea pig ileal smooth muscle at 10 uM; format: functional
Procedure, shortened: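 Guinea-pig ileum segments (2.5 cm) in high-K+ (45 mM KCl), Ca-free Krebs at 37 °C, gassed 95% O2/5% CO2, 1.5 g resting tension, isometric recording. CaCl2 raised bath Ca to 2.5 mM to give a sustained contracture. Compound at 1×10^-5 M in 0.5% DMSO/water added once contraction stabilised. Nifedipine 1×10^-8 M was the positive control. Mean ± SEM, n = animals.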

Cavia porcellus [3] = organism: Cavia porcellus; details: 10 nM

SMILES	EC50 [1] [µM]	inhibition (Cavia porcellus [2]) [%]	also measured
Cc1c(O)c2c(c(C)c1CCO)C(=O)C(C)(C)C2 [ONITIN]	100		
O=C1C=C(NC2CCc3ccccc32)c2ccccc21 (racemic)		30	
Cc1c(O)c2c(c(C)c1CCO)C(=O)C(C)(O)C2 (stereo unspecified) [ONITISIN]	2000		
C=CCN(C1=CC(=O)c2ccccc21)C1CCc2ccccc21 (racemic)		20.9	
COC(=O)C1=C(C)NC(C)=C(C(=O)OC)C1c1ccccc1[N+](=O)[O-]			inhibition (Cavia porcellus [3]): 48.1%
CC(=O)N(C1=CC(=O)c2ccccc21)C1CCc2ccccc21 (racemic)		18.3	
